In ChEMBL document CHEMBL5149984, “Discovery of HN37 as a Potent and Chemically Stable Antiepileptic Drug Candidate” (J Med Chem, 2021):

Tests used:
Mus musculus [1] = assay: Anticonvulsant activity in pentylenetetrazol induced Kunming mouse model of seizure at 30 mg/kg, po after 1 hr; type: functional
In short: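 sc-PTZ test in male KM mice. Compound suspended in 0.5% CMC-Na and given orally 1 h before PTZ (freshly dissolved in normal saline, 100 mg/kg). Protection against clonic seizures scored; ED50 by nonlinear regression.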

[2] = Toxicity in C57BL/6 mouse assessed as sedative effect at 80 mg/kg; type: organism-based; conditions: in vivo
[3] = target: T1, Potassium voltage-gated channel subfamily KQT member 1 (Homo sapiens, UniProt P51787); assay: Agonist activity at human KCNQ1 channel expressed in CHO cells assessed as amplitude change of outward current at 10 uM by patch clamp method; type: cell-based
T1 sequence (P51787 whole entry): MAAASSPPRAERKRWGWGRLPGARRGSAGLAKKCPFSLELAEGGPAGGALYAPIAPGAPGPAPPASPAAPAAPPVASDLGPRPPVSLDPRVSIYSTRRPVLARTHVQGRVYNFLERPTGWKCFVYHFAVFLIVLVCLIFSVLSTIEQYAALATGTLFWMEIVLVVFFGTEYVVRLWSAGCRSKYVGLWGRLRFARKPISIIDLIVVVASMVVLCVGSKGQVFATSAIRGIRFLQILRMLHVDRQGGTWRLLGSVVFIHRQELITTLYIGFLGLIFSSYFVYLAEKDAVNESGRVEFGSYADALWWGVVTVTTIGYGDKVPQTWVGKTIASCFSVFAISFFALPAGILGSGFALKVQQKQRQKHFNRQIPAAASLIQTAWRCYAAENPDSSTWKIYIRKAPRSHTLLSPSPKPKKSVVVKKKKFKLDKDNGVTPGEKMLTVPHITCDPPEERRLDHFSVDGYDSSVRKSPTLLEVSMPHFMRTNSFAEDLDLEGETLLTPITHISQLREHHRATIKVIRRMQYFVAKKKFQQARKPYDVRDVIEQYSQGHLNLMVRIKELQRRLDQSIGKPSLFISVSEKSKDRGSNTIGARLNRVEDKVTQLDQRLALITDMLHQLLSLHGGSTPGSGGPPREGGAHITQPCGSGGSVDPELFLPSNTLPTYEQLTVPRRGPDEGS
In short: (§1)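 Whole-cell patch clamp at room temperature on CHO cells (DMEM/F12, 10% FBS) transiently co-transfected with EGFP and hKCNQ1, rKCNQ2, rKCNQ3 A278T, hKCNQ4 or hKCNQ5; KCNQ2/3 at 1:1 cDNA ratio. Pipette solution 145 mM KCl, 5 mM MgATP, pH 7.3; bath 140 mM NaCl, 5 mM KCl, pH 7.4, under perfusion. V1/2 from Boltzmann fits; I/I0 is current amplitude with versus without compound; n = 4−6.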

Mus musculus [4] = assay: Anticonvulsant activity in MES induced Kunming mouse model of seizure at 30 mg/kg, po after 1 hr; type: functional
In short: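 MES test in male KM mice. Compounds freshly suspended in 0.5% CMC-Na and given by gavage at 20 mL/kg; 160 V stimulus through ear clips. Protection scored as absence of hindlimb tonic extension; time course at 0.25, 0.5, 1 and 2 h, otherwise tested at 1 h. ED50 from dose−response by nonlinear regression; Fisher's exact test versus vehicle.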

[5] = target: Potassium voltage-gated channel subfamily KQT member 5 (Homo sapiens) (UniProt Q9NR82); assay: Agonist activity at human KCNQ5 channel expressed in CHO cells assessed as shift of half voltage of maximal activation at 10 uM by patch clamp method; type: cell-based; conditions: filed as agonist; in short: as §1
Potassium voltage-gated channel subfamily KQT member 5 (Homo sapiens), sequence (Q9NR82 whole entry): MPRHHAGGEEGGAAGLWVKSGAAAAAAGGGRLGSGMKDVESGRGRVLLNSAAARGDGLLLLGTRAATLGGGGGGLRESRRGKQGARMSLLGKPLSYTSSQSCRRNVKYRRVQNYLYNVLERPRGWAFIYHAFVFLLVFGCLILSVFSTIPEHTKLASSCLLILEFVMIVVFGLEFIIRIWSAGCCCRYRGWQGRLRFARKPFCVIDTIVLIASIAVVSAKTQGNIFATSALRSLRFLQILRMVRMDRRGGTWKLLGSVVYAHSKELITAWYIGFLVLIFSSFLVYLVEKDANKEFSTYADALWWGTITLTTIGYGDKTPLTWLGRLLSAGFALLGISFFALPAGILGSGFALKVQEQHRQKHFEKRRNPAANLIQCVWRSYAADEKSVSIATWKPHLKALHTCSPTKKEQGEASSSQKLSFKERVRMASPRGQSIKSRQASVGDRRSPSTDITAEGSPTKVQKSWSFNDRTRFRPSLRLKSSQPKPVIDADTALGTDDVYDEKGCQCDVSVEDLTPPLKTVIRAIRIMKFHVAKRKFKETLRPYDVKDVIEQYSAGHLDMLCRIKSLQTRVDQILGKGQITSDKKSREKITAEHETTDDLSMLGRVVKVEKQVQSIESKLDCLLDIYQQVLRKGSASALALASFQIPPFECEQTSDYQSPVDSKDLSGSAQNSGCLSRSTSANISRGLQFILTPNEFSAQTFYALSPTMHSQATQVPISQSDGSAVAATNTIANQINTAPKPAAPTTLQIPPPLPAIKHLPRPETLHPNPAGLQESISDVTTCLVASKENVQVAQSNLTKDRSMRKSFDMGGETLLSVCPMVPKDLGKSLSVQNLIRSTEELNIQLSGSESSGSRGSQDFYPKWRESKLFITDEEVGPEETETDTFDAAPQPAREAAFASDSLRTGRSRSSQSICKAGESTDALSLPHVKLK

[6] = target: T2, Potassium voltage-gated channel subfamily KQT member 4 (Homo sapiens) (UniProt P56696); assay: Agonist activity at human KCNQ4 channel expressed in CHO cells assessed as amplitude change of outward current at 0.1 uM by patch clamp method; type: cell-based; conditions: filed as agonist; in short: as §1
T2 sequence (whole entry): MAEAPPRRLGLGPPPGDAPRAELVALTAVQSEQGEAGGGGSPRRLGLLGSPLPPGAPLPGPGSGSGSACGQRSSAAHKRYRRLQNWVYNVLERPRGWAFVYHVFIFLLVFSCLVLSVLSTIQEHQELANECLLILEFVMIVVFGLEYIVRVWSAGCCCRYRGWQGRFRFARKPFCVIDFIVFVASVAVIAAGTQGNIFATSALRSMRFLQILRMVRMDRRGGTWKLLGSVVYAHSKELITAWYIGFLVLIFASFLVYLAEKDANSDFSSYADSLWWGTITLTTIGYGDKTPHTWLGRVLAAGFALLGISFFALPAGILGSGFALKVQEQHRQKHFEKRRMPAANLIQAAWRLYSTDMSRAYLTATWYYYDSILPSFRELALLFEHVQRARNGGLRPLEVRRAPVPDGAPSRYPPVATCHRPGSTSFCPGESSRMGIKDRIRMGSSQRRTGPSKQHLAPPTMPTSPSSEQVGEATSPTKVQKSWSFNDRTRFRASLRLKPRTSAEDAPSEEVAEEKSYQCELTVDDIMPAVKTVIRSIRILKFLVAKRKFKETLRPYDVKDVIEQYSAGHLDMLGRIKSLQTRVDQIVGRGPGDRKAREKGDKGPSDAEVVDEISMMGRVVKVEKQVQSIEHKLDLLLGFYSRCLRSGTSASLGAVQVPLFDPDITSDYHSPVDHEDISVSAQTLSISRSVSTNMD

[7] = target: Potassium voltage-gated channel subfamily KQT member 2 (Rattus norvegicus) (UniProt O88943); assay: Agonist activity at rat KCNQ2 channel expressed in CHO cells assessed as shift of half voltage of maximal activation at 0.1 uM by patch clamp method; type: cell-based; conditions: filed as agonist; in short: as §1
Potassium voltage-gated channel subfamily KQT member 2 (Rattus norvegicus), sequence (O88943 whole entry): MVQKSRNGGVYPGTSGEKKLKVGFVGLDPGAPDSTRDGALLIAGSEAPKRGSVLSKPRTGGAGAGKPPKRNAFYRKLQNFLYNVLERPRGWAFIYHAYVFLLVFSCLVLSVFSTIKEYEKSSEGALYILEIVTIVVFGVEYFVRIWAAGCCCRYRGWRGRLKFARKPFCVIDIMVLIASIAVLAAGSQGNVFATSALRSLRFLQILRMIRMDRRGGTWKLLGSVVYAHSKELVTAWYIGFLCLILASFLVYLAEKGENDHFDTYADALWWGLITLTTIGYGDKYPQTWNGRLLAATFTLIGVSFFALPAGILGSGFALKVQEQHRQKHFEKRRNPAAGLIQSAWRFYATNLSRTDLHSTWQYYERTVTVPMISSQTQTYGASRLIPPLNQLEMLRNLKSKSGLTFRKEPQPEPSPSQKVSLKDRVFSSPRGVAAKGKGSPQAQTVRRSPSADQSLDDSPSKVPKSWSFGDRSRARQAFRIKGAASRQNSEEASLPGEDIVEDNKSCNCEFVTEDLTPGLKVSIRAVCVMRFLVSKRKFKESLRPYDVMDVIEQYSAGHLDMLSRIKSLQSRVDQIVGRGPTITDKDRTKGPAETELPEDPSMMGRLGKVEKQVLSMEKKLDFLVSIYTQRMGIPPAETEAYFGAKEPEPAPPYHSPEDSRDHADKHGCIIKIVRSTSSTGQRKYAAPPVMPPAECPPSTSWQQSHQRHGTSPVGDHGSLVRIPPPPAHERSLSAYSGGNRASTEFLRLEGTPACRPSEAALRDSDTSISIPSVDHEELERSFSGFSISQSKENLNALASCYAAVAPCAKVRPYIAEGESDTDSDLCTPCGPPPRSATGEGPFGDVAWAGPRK

CYP2C9 = CYP2C9 (Homo sapiens, UniProt P11712); assay: Inhibition of human liver microsome CYP2C9 at 0.10 to 50 uM preincubated with NADPH for 0.5 hrs followed by substrate addition by LC-MS/MS method relative to control; type: ADME; conditions: liver microsomes, dose 0.1-50 µM
CYP2C9, sequence (P11712 whole entry): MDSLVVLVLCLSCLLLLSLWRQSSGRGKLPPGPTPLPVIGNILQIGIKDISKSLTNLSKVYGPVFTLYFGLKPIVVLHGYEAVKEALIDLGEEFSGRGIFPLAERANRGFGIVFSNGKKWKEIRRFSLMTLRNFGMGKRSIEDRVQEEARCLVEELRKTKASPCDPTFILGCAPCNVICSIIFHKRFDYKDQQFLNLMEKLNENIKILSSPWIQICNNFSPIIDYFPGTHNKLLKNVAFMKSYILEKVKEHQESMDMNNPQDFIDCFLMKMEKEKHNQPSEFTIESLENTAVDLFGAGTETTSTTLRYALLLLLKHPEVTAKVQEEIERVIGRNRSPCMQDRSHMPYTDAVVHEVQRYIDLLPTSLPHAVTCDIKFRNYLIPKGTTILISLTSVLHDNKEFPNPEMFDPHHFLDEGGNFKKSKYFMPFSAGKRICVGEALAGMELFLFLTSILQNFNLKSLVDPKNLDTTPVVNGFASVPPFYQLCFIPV

CYP2C8 = CYP2C8 (Homo sapiens, UniProt P10632); assay: Ratio of IC50 for human liver microsome CYP2C8 in absence of NADPH to IC50 for human liver microsome CYP2C8 in presence of NADPH; conditions: liver microsomes, read-out: Ratio IC50
CYP2C8, sequence (P10632 whole entry): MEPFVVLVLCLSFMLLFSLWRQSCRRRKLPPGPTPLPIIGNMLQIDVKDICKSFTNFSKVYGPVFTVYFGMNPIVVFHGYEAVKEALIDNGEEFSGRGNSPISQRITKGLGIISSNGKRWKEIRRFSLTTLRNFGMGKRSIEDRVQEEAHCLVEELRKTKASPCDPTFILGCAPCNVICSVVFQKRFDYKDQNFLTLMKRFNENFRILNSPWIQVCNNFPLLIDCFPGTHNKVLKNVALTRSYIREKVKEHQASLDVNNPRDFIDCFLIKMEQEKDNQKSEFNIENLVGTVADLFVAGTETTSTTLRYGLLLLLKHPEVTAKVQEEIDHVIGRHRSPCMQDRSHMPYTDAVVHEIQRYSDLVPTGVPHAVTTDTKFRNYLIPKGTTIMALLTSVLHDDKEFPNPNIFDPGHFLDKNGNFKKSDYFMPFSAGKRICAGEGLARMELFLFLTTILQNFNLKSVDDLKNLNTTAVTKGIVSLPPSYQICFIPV

[8] = target: Potassium voltage-gated channel subfamily KQT member 2 (Rattus norvegicus) (UniProt O88943); assay: Potency index, ratio of retigabine EC50 to test compound EC50 for agonist activity at rat KCNQ2 channel expressed in CHO cells by patch clamp method; type: cell-based
[9] = Neurotoxicity in Kunming mouse assessed as motor impairment rate at 150 mg/kg, po after 1 hr by rotarod test; type: toxicity, organism-based; conditions: in vivo
In short: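 Male KM mice dosed intragastrically with compound freshly suspended in 0.5% CMC-Na. Rotarod performance scored 1 h after dosing as the fraction of animals showing motor impairment. Fisher's exact test versus vehicle; TD50 from nonlinear dose−response fit.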

[10] = AUC(0 to t) in Kunming mouse brain at 5 mg/kg, po measured upto 24 hrs by LC-MS/MS method; type: ADME, organism-based; design: dose 5 mg/kg, time < 24 hrs, route po
In short: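 KM male mice (18−24 g), fasted 12 h before and 2 h after dosing. HN37 given orally at 5 mg/kg in 5% DMSO/5% Tween 80/90% saline, or iv at 2 mg/kg after dilution in saline with 1% Tween 80; n = 3 per time point. Blood sampled 0.25–24 h (from 0.083 h after iv); whole brain taken after oral dosing. Plasma and brain extracted with acetonitrile, quantified by LC−MS/MS; AUC0−t by trapezoidal method.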

Row | Structure (SMILES) | Activity (Mus musculus [1]) [%] | Activity [2] | Activity [3] | Activity (Mus musculus [4]) [%] | Activity [5] [mV] | Activity [6] | Activity [7] [mV] | inhibition at 0.5 h, up to 50 µM (CYP2C9) [%] | IC50 shift (CYP2C8) | Ratio EC50 [8] | Activity [9] [%] | AUC(0-t) at 24 h [10] [ng·h/mL]
1 | CCOC(=O)Nc1ccc(NCc2ccc(F)cc2)cc1N [EZOGABINE] | 50 | Toxic | 1.01 | 60 | 0.09 | – | – | – | – | – | – | –
2 | C#CCN(Cc1ccc(F)cc1)c1cc(C)c(NC(=O)OC)c(C)c1 | – | – | – | – | – | 3.76 | -35.6 | < 25 | > 1.5 | 55 | 87.5 | 716
